# From ChEMBL document CHEMBL1153752, “Hymenopsins A and B and a macrophorin analogue from a fungicolous Hymenopsis sp” (2010)
# Calls of active or inactive are those of the source. No cut-off for these calls is given here.
# Tests used:
# [1] = system: Staphylococcus aureus; assay: Antibacterial activity against Staphylococcus aureus ATCC 25923 at 200 ug/disk by disk diffusion method; type: functional; conditions: for zone of inhibition at 200 µg/disc: read-out: IZ
# Method in brief: (§1)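 Standard paper-disk diffusion assay. Test material was loaded at 200 μg/disk, and gentamicin sulfate was run as the standard at 50 μg/disk. The C. albicans assay used the same 200 μg/disk level. The read-out was the diameter of the zone of inhibition in mm.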
# [2] = system: Fusarium verticillioides; assay: Antifungal activity against Fusarium verticillioides NRRL 25457 at 200 ug/disk by disk diffusion method; type: functional
# [3] = system: Aspergillus flavus; assay: Antifungal activity against Aspergillus flavus NRRL 6541 at 200 ug/disk by disk diffusion method; type: functional
# [4] = system: Bacillus subtilis; assay: Antibacterial activity against Bacillus subtilis ATCC 6051 at 200 ug/disk by disk diffusion method; type: functional; conditions: for zone of inhibition at 200 µg/disc: read-out: IZ; method in brief: as §1
# [5] = system: Candida albicans; assay: Antifungal activity against Candida albicans ATCC 14053 at 200 ug/disk by disk diffusion method; type: functional, organism-based; method in brief: as §1
# [6] = system: Staphylococcus aureus; assay: Antibacterial activity against Staphylococcus aureus ATCC 25923 at 50 ug/disk by disk diffusion method; type: functional, organism-based; method in brief: as §1
# [7] = system: Bacillus subtilis; assay: Antibacterial activity against Bacillus subtilis ATCC 6051 at 50 ug/disk by disk diffusion method; type: functional, organism-based; method in brief: as §1
# [8] = system: Fusarium verticillioides; assay: Antifungal activity against Fusarium verticillioides NRRL 25457 at 25 ug/disk by disk diffusion method; type: functional, organism-based
# [9] = system: Candida albicans; assay: Antifungal activity against Candida albicans ATCC 14053 at 25 ug/disk by disk diffusion method; type: functional, organism-based
# [10] = system: Aspergillus flavus; assay: Antifungal activity against Aspergillus flavus NRRL 6541 at 25 ug/disk by disk diffusion method; type: functional, organism-based
molecule,measurement,setting,value
C=C1CC[C@H]2[C@](C)(CO)CCC[C@]2(C)[C@H]1C[C@@]12O[C@@H]1C(=O)[C@]1(CO)O[C@@H]1C2=O,zone of inhibition at 200 µg/disc,[1],32 mm
same,zone of inhibition at 200 µg/disc,[2]; read-out: IZ,20 mm
same,zone of inhibition at 200 µg/disc,[3]; read-out: IZ,20 mm
same,zone of inhibition at 200 µg/disc,[4],32 mm
same,inhibition zone (IZ),[5],inactive
C[C@@]1(CO)CCC[C@]2(C)[C@H]3C[C@@]45O[C@@H]4[C@H](O)[C@]4(CO)O[C@@H]4[C@]5(O)CC3=CC[C@@H]12,inhibition zone (IZ),[1],inactive
same,inhibition zone (IZ),[2],inactive
same,inhibition zone (IZ),[3],inactive
same,inhibition zone (IZ),[4],inactive
same,inhibition zone (IZ),[5],inactive
C[C@@]1(CO)CCC[C@]2(C)[C@H]3C[C@@]45O[C@@H]4C(=O)[C@]4(CO)O[C@@H]4[C@]5(O)CC3=CC[C@@H]12 [HYMENOPSIN B],zone of inhibition at 200 µg/disc,[1],21 mm
same,inhibition zone (IZ),[2],inactive
same,inhibition zone (IZ),[3],inactive
same,zone of inhibition at 200 µg/disc,[4],21 mm
same,inhibition zone (IZ),[5],inactive
GENTAMICIN SULFATE,inhibition zone (IZ),[6],25 mm
same,inhibition zone (IZ),[7],25 mm
same,inhibition zone (IZ),[5],inactive
NYSTATIN,inhibition zone (IZ),[8],Active
same,inhibition zone (IZ),[9],Active
same,inhibition zone (IZ),[10],Active
